In one assay the test system is Amaranthus retroflexus. The experiment in a line: Post-emergence herbicidal activity against Amaranthus retroflexus assessed as growth inhibition at 150 g ai/ha measured 15 days post compound treatment under green house conditions. The following applies: 360 h, read-out: GI. It is filed as functional. Put shortly: (§1)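 Compounds formulated as 100 g/L emulsifiable concentrate (DMF solvent, Tween-80 emulsifier), diluted with water, sprayed post-emergence on pot-grown weeds in clay soil (pH 6.5, 1.6% organic matter). Seeds sown 1-3 cm deep, grown at 15-30 °C. Dicots were treated at the 2-leaf stage and monocots at the 1-leaf stage. Untreated and DMF-treated controls were included. Injury was rated visually 15 days after treatment.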

Another assay relates to Brassica juncea. The experiment in a line: Post-emergence herbicidal activity against Brassica juncea assessed as growth inhibition at 150 g ai/ha measured 15 days post compound treatment under green house conditions. Type of assay: functional. The following applies: 360 h, read-out: GI. Put shortly: as §1
A further assay relates to Eclipta prostrata. The experiment in a line: Post-emergence herbicidal activity against Eclipta prostrata assessed as growth inhibition at 150 g ai/ha measured 15 days post compound treatment under green house conditions. It is filed as functional. Conditions: 360 h, read-out: GI. Put shortly:
as §1

A further assay has as its system Echinochloa crus-galli. The experiment in a line: Post-emergence herbicidal activity against Echinochloa crus-galli (barnyard grass) assessed as growth inhibition at 150 g ai/ha measured 15 days post compound treatment under green house conditions. The following applies: 360 h, read-out: GI. It is filed as functional. Put shortly:
as §1

The test system of the next assay is Poa annua. The experiment in a line: Post-emergence herbicidal activity against Poa annua assessed as growth inhibition at 150 g ai/ha measured 15 days post compound treatment under green house conditions. It is filed as functional. Conditions: 360 h, read-out: GI. Put shortly: as §1
Another assay concerns Digitaria sanguinalis. As to the kind of experiment: Post-emergence herbicidal activity against Digitaria sanguinalis (hairy crabgrass) assessed as growth inhibition at 150 g ai/ha measured 15 days post compound treatment under green house conditions. It is filed as functional. Conditions: 360 h, read-out: GI. Put shortly: as §1
Assay [1] has as its target T1, Acetolactate synthase, chloroplastic (Arabidopsis thaliana, UniProt P17597).
T1 sequence (P17597 whole entry): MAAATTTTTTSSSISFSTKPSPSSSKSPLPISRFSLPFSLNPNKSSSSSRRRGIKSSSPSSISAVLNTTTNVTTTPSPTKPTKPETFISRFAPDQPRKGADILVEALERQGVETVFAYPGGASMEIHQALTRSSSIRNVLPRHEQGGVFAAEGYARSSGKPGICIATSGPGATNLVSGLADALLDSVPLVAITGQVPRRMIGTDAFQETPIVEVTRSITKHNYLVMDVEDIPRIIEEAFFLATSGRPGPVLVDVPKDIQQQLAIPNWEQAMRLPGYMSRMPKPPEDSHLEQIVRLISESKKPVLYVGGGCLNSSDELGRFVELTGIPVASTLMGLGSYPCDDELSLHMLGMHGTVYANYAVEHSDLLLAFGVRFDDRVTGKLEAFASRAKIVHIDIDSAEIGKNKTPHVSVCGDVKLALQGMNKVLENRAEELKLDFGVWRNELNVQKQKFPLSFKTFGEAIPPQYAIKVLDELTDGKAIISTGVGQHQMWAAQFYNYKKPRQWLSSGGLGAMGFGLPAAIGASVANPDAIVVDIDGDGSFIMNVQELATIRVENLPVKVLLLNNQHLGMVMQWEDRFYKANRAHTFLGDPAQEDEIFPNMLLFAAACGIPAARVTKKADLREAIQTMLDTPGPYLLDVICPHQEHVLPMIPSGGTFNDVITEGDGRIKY

The Ki is a measure of affinity in units of concentration, obtained from inhibition or displacement.

Turning to `COc1ccn2nc(S(=O)(=O)Nc3ccc(Br)cc3)nc2n1`, the inhibition of growth at 150 g/ha in the assay with Amaranthus retroflexus, with Brassica juncea, with Eclipta prostrata, in the assay with Echinochloa crus-galli, in the assay with Poa annua and in the assay on Digitaria sanguinalis was less than 50% each time. The Ki in assay [1] was greater than 1000 µM.
As for `COc1ccn2nc(S(=O)(=O)Nc3ccccc3Br)nc2n1`, the inhibition of growth at 150 g/ha with Amaranthus retroflexus is 50%; in the assay on Brassica juncea it was no less than 80%; in the assay with Eclipta prostrata, no less than 80%; in the assay on Echinochloa crus-galli, less than 50%; in the assay with Poa annua it was less than 50%; in the assay with Digitaria sanguinalis it was less than 50%. The molecule also yielded an inhibition constant Ki in assay [1] of 22.6 µM.
For `COc1ccn2nc(S(=O)(=O)Nc3ccc(OC(F)(F)F)cc3)nc2n1`, the inhibition of growth at 150 g/ha in the assay on Amaranthus retroflexus, in the assay with Brassica juncea, in the assay with Eclipta prostrata, with Echinochloa crus-galli, with Poa annua and in the assay on Digitaria sanguinalis was less than 50% throughout. Also, the Ki in assay [1] is greater than 1000 µM.
For `Cc1nc(C)n2nc(S(=O)(=O)Nc3ccc(F)c(F)c3F)nc2c1Cl`, the inhibition of growth at 150 g/ha in the assay with Amaranthus retroflexus, in the assay on Brassica juncea, in the assay on Eclipta prostrata, with Echinochloa crus-galli, in the assay on Poa annua and in the assay with Digitaria sanguinalis was less than 50% in each case. This molecule came in with a Ki in assay [1] greater than 1000 µM.
`Cc1nc(C)n2nc(S(=O)(=O)Nc3ccccc3F)nc2c1Cl`: the inhibition of growth at 150 g/ha in the assay on Amaranthus retroflexus was 50%; in the assay with Brassica juncea it was 50%; with Eclipta prostrata, 50%; with Echinochloa crus-galli it was less than 50%; with Poa annua it was less than 50%; in the assay on Digitaria sanguinalis it was less than 50%. The molecule further registered an inhibition constant (Ki) in assay [1] of 25.8 µM.
On to `Cc1cc2nc(S(=O)(=O)Nc3ccc(F)c(F)c3F)nn2c(C)n1`, for which the inhibition of growth at 150 g/ha in the assay on Amaranthus retroflexus is less than 50%; in the assay with Brassica juncea, less than 50%; in the assay on Eclipta prostrata, 50%; in the assay with Echinochloa crus-galli it was less than 50%; in the assay with Poa annua it was less than 50%; in the assay with Digitaria sanguinalis, less than 50%. Further, the Ki in assay [1] is greater than 1000 µM.
As for `Cc1nc(C(F)(F)F)cc2nc(S(=O)(=O)Nc3ccc(F)c(F)c3F)nn12`, the inhibition of growth at 150 g/ha is less than 50% in the assay on Amaranthus retroflexus; less than 50% in the assay with Brassica juncea; 50% in the assay with Eclipta prostrata; less than 50% with Echinochloa crus-galli; less than 50% with Poa annua; less than 50% with Digitaria sanguinalis. In assay [1], this molecule returned a Ki greater than 1000 µM.
Consider `Cc1nc(C)n2nc(S(=O)(=O)Nc3ccc(C(F)(F)F)cc3)nc2c1Cl`, for which the inhibition of growth at 150 g/ha with Amaranthus retroflexus was 50%; in the assay on Brassica juncea, less than 50%; in the assay on Eclipta prostrata, 50%; in the assay with Echinochloa crus-galli, less than 50%; with Poa annua, less than 50%; in the assay on Digitaria sanguinalis it was less than 50%. Besides, in assay [1], the Ki was greater than 1000 µM.
`Cc1cc2nc(S(=O)(=O)Nc3ccccc3F)nn2c(C)n1`: the inhibition of growth at 150 g/ha in the assay on Amaranthus retroflexus was 50%; in the assay on Brassica juncea, 50%; in the assay with Eclipta prostrata it was 50%; in the assay with Echinochloa crus-galli, less than 50%; in the assay on Poa annua it was less than 50%; in the assay on Digitaria sanguinalis, less than 50%. The inhibitory constant (Ki) in assay [1] was determined as 27.7 µM.
Take `Cc1nc(C(F)(F)F)cc2nc(S(=O)(=O)Nc3ccccc3F)nn12`: the inhibition of growth at 150 g/ha in the assay on Amaranthus retroflexus was 50%; in the assay with Brassica juncea, 50%; in the assay with Eclipta prostrata, 50%; in the assay on Echinochloa crus-galli, less than 50%; in the assay on Poa annua, less than 50%; in the assay on Digitaria sanguinalis it was less than 50%. This molecule also yielded a Ki in assay [1] of 569 µM.
In the case of `Cc1nc(C(F)(F)F)cc2nc(S(=O)(=O)Nc3cc(F)ccc3F)nn12`, the inhibition of growth at 150 g/ha with Amaranthus retroflexus, with Brassica juncea, in the assay with Eclipta prostrata, in the assay on Echinochloa crus-galli, in the assay on Poa annua and with Digitaria sanguinalis was less than 50% each time.
For `Cc1cc2nc(S(=O)(=O)Nc3ccc(C(F)(F)F)cc3Cl)nn2c(C)n1`, the inhibition of growth at 150 g/ha in the assay with Amaranthus retroflexus, with Brassica juncea, in the assay with Eclipta prostrata, in the assay with Echinochloa crus-galli, with Poa annua and in the assay on Digitaria sanguinalis was less than 50% in each case. Further, in assay [1], the inhibition constant (Ki) was 178 µM.
On to `Cc1cc2nc(S(=O)(=O)Nc3cc(Cl)ccc3C)nn2c(C)n1`, for which the inhibition of growth at 150 g/ha is less than 50% in the assay on Amaranthus retroflexus; less than 50% in the assay on Brassica juncea; 50% with Eclipta prostrata; less than 50% in the assay with Echinochloa crus-galli; less than 50% with Poa annua; less than 50% in the assay on Digitaria sanguinalis. The same molecule yielded a Ki in assay [1] of 7.75 µM.
On to `Cc1cc2nc(S(=O)(=O)Nc3cc(F)ccc3F)nn2c(C)n1`, for which the inhibition of growth at 150 g/ha in the assay with Amaranthus retroflexus, in the assay on Brassica juncea, with Eclipta prostrata, in the assay on Echinochloa crus-galli, in the assay on Poa annua and in the assay with Digitaria sanguinalis was less than 50% in each case. Further, affinity in assay [1] was put at a Ki of 28.1 µM.
On to `COc1ccn2nc(S(=O)(=O)Nc3c(F)cccc3F)nc2n1`, for which the inhibition of growth at 150 g/ha with Amaranthus retroflexus was no less than 90%; in the assay on Brassica juncea it was no less than 90%; in the assay with Eclipta prostrata it was no less than 90%; with Echinochloa crus-galli, less than 50%; with Digitaria sanguinalis, less than 50%. In assay [1], this molecule yielded an inhibitory constant (Ki) of 18.5 µM.
On to `COc1ccn2nc(S(=O)(=O)Nc3cc(F)c(F)c(F)c3)nc2n1`, for which the inhibition of growth at 150 g/ha in the assay with Amaranthus retroflexus, in the assay on Brassica juncea, in the assay on Eclipta prostrata, in the assay with Echinochloa crus-galli, in the assay on Poa annua and with Digitaria sanguinalis was less than 50% each time. In addition, the Ki in assay [1] was greater than 1000 µM.
For the molecule `COc1ccn2nc(S(=O)(=O)Nc3cc(F)ccc3F)nc2n1`, the inhibition of growth at 150 g/ha was 50% in the assay with Amaranthus retroflexus; 50% in the assay with Brassica juncea; 50% in the assay on Eclipta prostrata; less than 50% in the assay with Echinochloa crus-galli; less than 50% with Poa annua; less than 50% with Digitaria sanguinalis. Also, in assay [1], the Ki stood at 53.3 µM.
For `COc1ccn2nc(S(=O)(=O)Nc3ccccc3F)nc2n1`, the inhibition of growth at 150 g/ha in the assay with Amaranthus retroflexus was 50%; in the assay on Brassica juncea, 50%; with Eclipta prostrata, no less than 80%; with Echinochloa crus-galli, less than 50%; in the assay on Poa annua, less than 50%; with Digitaria sanguinalis, less than 50%. In assay [1], this molecule returned an inhibition constant (Ki) of 25.9 µM.

These data come from ChEMBL document CHEMBL3046780, “Syntheses and herbicidal activity of new triazolopyrimidine-2-sulfonamides as acetohydroxyacid synthase inhibitor” (Bioorg Med Chem, 2010).
